Columns and labels:
[1] = Inhibition of Schistosoma mansoni AE expressed in Pichia pastoris after 20 mins
Procedure, shortened: (§1)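 Recombinant AE zymogens expressed in Pichia pastoris; SmAE and TvAE1 autoactivated in 0.5 M sodium acetate, 4 mM DTT, pH 4.5, 37 °C, 3 h to overnight; IrAE used without activation. Buffer 0.1 M citrate phosphate, 4 mM DTT, pH 6.8 (SmAE, TvAE1) or pH 5.5 (IrAE). Inhibitor 2.0–0.0002 µM final, 20 min preincubation at room temperature; 10 µM final Cbz-Ala-Ala-Asn-AMC, 20 min; IC50 from RFU/min vs concentration.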

[2] = Inhibition of Trichomonas vaginalis G3 AE1 expressed in Pichia pastoris after 20 mins; procedure, shortened: as §1
[3] = Inhibition of Ixodes ricinus AE expressed in Pichia pastoris after 20 mins; procedure, shortened: as §1

Row | SMILES | IC50 [1] [µM] | IC50 [2] [µM] | IC50 [3] [µM]
1 | C[C@H](NC(=O)OCc1ccccc1)C(=O)N[C@@H](C)C(=O)NN(CC(N)=O)C(=O)/C=C/C(=O)N1CCc2ccccc2C1 | 0.2 | 0.01 | 0.025
2 | C[C@H](NC(=O)OCc1ccccc1)C(=O)N[C@@H](C)C(=O)NN(CC(N)=O)C(=O)/C=C/C(=O)NCc1ccc(F)cc1 | 0.8 | 0.075 | 0.25
3 | C[C@H](NC(=O)OCc1ccccc1)C(=O)N[C@@H](C)C(=O)NN(CC(N)=O)C(=O)/C=C/C(=O)NCc1ccccc1 | 1 | 0.01 | 0.2
4 | C[C@H](NC(=O)OCc1ccccc1)C(=O)N[C@@H](C)C(=O)NN(CC(N)=O)C(=O)/C=C/C(=O)N(C)C(Cc1ccccc1)C(=O)N(C)CCc1ccccc1 (some centres undefined) | 0.75 | 0.08 | 0.3
5 | C[C@H](NC(=O)OCc1ccccc1)C(=O)N[C@@H](C)C(=O)NN(CC(N)=O)C(=O)/C=C/C(=O)N(Cc1ccccc1)Cc1ccc(F)cc1 | 0.06 | < 0.001 | 0.7
6 | C[C@H](NC(=O)OCc1ccccc1)C(=O)N[C@@H](C)C(=O)NN(CC(N)=O)C(=O)/C=C/c1ccco1 | > 2 | – | 7.5
7 | C[C@H](NC(=O)OCc1ccccc1)C(=O)N[C@@H](C)C(=O)NN(CC(N)=O)C(=O)/C=C/C(=O)N1CCCCC1 | 1 | 0.5 | –
8 | CCOC(=O)/C=C/C(=O)N(CC(N)=O)NC(=O)[C@H](C)NC(=O)[C@H](C)NC(=O)CCCC[C@@H]1SC[C@@H]2NC(=O)N[C@@H]21 | 0.01 | < 0.01 | 0.0028
9 | C[C@H](NC(=O)OCc1ccccc1)C(=O)N[C@@H](C)C(=O)NN(CC(N)=O)C(=O)/C=C/C(=O)N1Cc2ccccc2C1 | 0.3 | 0.02 | 0.0045
10 | CCCCN(CCCC)C(=O)/C=C/C(=O)N(CC(N)=O)NC(=O)[C@H](C)NC(=O)[C@H](C)NC(=O)OCc1ccccc1 | 0.55 | 1 | 0.1
11 | C[C@H](NC(=O)OCc1ccccc1)C(=O)N[C@@H](C)C(=O)NN(CC(N)=O)C(=O)/C=C/C(=O)N(Cc1ccccc1)c1ccccc1 | 0.07 | < 0.001 | < 0.001
12 | C[C@H](NC(=O)OCc1ccccc1)C(=O)N[C@@H](C)C(=O)NN(CC(N)=O)C(=O)/C=C/C(=O)N(C)CCc1ccccc1 | 0.6 | 0.05 | –
13 | C[C@H](NC(=O)OCc1ccccc1)C(=O)N[C@@H](C)C(=O)NN(CC(N)=O)C(=O)/C=C/C(=O)N1CC=C(c2ccccc2)CC1 | 0.75 | 0.01 | 0.085
14 | C[C@H](NC(=O)OCc1ccccc1)C(=O)N[C@@H](C)C(=O)NN(CC(N)=O)C(=O)/C=C/C(=O)N(C)c1ccccc1 | 0.06 | 0.005 | 0.0018
15 | COc1ccc(CN(Cc2ccccc2)C(=O)/C=C/C(=O)N(CC(N)=O)NC(=O)[C@H](C)NC(=O)[C@H](C)NC(=O)OCc2ccccc2)cc1 | 0.09 | 0.0023 | 0.012
16 | C[C@H](NC(=O)OCc1ccccc1)C(=O)N[C@@H](C)C(=O)NN(CC(N)=O)C(=O)/C=C/C(=O)N1CCCc2ccccc21 | 0.07 | 0.0035 | 0.004
17 | C[C@H](NC(=O)OCc1ccccc1)C(=O)N[C@@H](C)C(=O)NN(CC(N)=O)C(=O)/C=C/C(=O)N(Cc1ccco1)Cc1ccco1 | 0.9 | 5 | 15
18 | C[C@H](NC(=O)OCc1ccccc1)C(=O)N[C@@H](C)C(=O)NN(CC(N)=O)C(=O)/C=C/C(=O)Nc1ccccc1 | 0.7 | 0.02 | 0.01
19 | C[C@H](NC(=O)OCc1ccccc1)C(=O)N[C@@H](C)C(=O)NN(CC(N)=O)C(=O)/C=C/c1cccnc1 | > 2 | 8 | 15

Reference: ChEMBL document CHEMBL1150273, “Aza-peptidyl Michael acceptors. A new class of potent and selective inhibitors of asparaginyl endopeptidases (legumains) from evolutionarily diverse pathogens” (J Med Chem, 2008)
